Bioassay records deposited in PubChem by several laboratories.
Only some compounds are listed: those with a hit (about 4.5% of all), similar ones and a draw of the others.
APP 5'UTR act: activates APP 5'UTR luciferase reporter | SH-SY5Y APP 5'UTR luciferase reporter, luminescence; zero percent = DMSO vehicle wells | activation, % at 2 µM | hit rate 1% among 190,000;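 active means activation above a set limit, based on mean plus 3 SD of controls, cut at about 140% in these data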
Mdm2 ligase inh: blocks human Mdm2 ubiquitin ligase activity | Q00987 | cell-based MDM2 ubiquitination luciferase reporter, 2 h; 0 = plate control, 100 = twice control, blank-subtracted | signal enhancement, % at 5 µM | hit rate 0.11% among 210,000 | AID 1230;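 active means signal enhancement of 30% or more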;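 further: luminescence tracks abundance of the self-degrading MDM2-luciferase fusion protein; higher signal means inhibition of MDM2 E3 ligase activity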
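Test system: mammalian cells stably expressing self-ubiquitinating, self-degrading MDM2 E3–luciferase fusion; Amount: 2000 cells in each well; Medium: DMEM; Schedule: 4 h settle plus 2 h compound, 37 °C; Technique: SteadyLite luciferase luminescence after 15 min room-temperature reagent incubation; Benchmarks: plate control and blank wells.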
NF-kB expr up: compounds increasing NF-kB expression in human neuronal cells; NF-kB reporter expression; hits give high values; fold change at 12.5 µM; hit rate 1.6% among 190,000; in the data active means fold change above about 3.3
PERK inh: inhibitors of human PERK kinase; hit rate 0.17% among 220,000; Q9NZJ5; CHO PERK-DD fusion, SEAP luminescence translation reporter; inhibition, % at 5.6 µM;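 active means inhibition above the mean inhibition of all tested compounds plus 3 SD, set separately per screening campaign, cut at about 2.9% in these data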;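 further: PERK kinase domain activated by AP20187 dimerizer at 100 nM; 0% = DMSO with dimerizer and 100% = rapamycin at 8.4 µM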
Target sequence (Q9NZJ5 whole entry, looked up, the tested form may be a part): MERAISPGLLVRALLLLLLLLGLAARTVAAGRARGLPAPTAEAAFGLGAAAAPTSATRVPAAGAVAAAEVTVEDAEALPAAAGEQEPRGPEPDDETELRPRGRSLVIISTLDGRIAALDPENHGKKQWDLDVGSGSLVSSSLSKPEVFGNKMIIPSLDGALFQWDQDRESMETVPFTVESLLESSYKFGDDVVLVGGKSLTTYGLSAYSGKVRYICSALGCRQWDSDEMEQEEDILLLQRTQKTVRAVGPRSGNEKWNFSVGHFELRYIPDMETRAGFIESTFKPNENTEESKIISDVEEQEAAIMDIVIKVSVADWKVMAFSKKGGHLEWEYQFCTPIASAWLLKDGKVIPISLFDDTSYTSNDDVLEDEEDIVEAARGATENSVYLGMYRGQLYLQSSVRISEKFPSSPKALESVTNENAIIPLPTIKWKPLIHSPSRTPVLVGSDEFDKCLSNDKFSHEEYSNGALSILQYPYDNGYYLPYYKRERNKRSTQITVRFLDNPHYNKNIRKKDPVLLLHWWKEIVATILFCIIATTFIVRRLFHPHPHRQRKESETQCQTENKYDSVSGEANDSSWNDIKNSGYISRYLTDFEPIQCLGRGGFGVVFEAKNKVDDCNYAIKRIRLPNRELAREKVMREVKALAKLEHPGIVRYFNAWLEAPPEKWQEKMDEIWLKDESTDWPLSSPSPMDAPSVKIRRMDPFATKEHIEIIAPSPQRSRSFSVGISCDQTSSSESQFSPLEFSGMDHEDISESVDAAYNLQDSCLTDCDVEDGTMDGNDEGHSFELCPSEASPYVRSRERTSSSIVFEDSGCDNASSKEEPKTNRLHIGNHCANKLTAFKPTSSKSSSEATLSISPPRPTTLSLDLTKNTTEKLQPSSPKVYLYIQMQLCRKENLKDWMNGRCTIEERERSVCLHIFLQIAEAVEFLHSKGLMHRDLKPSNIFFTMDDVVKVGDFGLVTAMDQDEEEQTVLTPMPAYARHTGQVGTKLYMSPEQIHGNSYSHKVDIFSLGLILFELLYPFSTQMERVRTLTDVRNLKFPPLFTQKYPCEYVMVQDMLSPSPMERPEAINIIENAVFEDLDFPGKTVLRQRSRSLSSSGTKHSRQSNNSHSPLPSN
STAT1 act: increases IFN-gamma driven STAT1 reporter signal | NIH 3T3 STAT1-luciferase reporter, luminescence; 100% = IFN-gamma alone, no compound | hit rate 2.6% among 200,000 | activation (% of control), % at 5.5 µM | AID 932;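 active means activation above the screen-wide mean activation plus 3 SD, cut at about 130% in these data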;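 further: raw ratio to IFN-gamma control signal so 100% means no change and 0% no light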
AHR act: activates the human aryl hydrocarbon receptor | hit rate 2.5% among 320,000 | AHR-responsive luciferase reporter cells, luminescence | P35869 | AID 2796 | activation, % at 5 µM; in the data active means activation above about 47%;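 further: 0% = vehicle wells and 100% = reference agonist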
AHR act cf: human AHR activation, confirmation. shares compounds with AHR act. human cells, AHR-responsive luciferase reporter, luminescence. activation, % at 9 µM. hit rate 87% among 2,300. AID 2845; in the data active means activation above about 49%;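 further: HepG2 hepatoma cells carrying a DRE-driven firefly luciferase reporter; 0% = vehicle wells and 100% = reference agonist wells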
PXR act counter: PXR activation, counter-screen for AHR activators | activation, % at 11.6 µM | cell-based PXR reporter, luciferase luminescence | hit rate 88% among 2,300 | shares compounds with AHR act; in the data active means activation above about 11%;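 further: human hepatoma DPX-2 cells expressing full-length human PXR; 0% = DMSO and 100% = reference agonist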
An asterisk follows results filed as active; . = not tested or not shown.

SMILES | APP 5'UTR act | Mdm2 ligase inh | NF-kB expr up | PERK inh | STAT1 act | AHR act | AHR act cf | PXR act counter
O=C(Nc1cc(Cl)ccc1-n1cncn1)c1cccs1 | . | . | . | . | . | 84* | 116* | 20*
N#Cc1ccc(C23OCCN2CCn2c3c3ccccc3[n+]2[O-])cc1 (stereo unspecified) | . | . | . | . | . | 112* | 122* | 46*
CC(=O)Nc1cccc(OCCCNC(=O)c2ccc(F)cc2)c1 | . | -9 | . | 0 | . | 2 | . | .
CCCN1C(=O)c2ccccc2NC1c1ccc(O)c(OCC)c1 (stereo unspecified) | . | . | . | . | . | 1 | . | .
O=c1[nH]c(Sc2ccc([N+](=O)[O-])cc2[N+](=O)[O-])nc2ccccc12 | . | . | . | . | . | 88* | 41 | 26*
O=C(CN1C(=O)CCC1=O)Nc1nc(-c2cccs2)cs1 | -15 | 2 | 1.1 | 1 | 100 | 3 | . | .
CCn1c(CNc2ccc(C(=O)O)cc2)nc2ccccc21 | -12 | -13 | 0.96 | -1 | 94 | 5 | . | .
Cc1ccc(C(C)C)c(OCc2nn(CC(=O)c3ccc(OC(F)F)cc3)c3[n+]2CCCCC3)c1 | -9 | -24 | 0.37 | 0 | 87 | 1 | . | .
O=C(COC(=O)c1ccc([N+](=O)[O-])o1)Nc1ccc(F)cc1 | . | . | . | . | . | 3 | . | .
S=C(c1cn(Cc2ccc(Br)cc2)c2ccccc12)N1CCOCC1 | 29 | 3 | 1.1 | 0 | 104 | -2 | . | .
O=C1NC2=C(CCc3ccccc32)C(c2ccccc2)N1 (stereo unspecified) | 15 | -11 | 1.2 | 0 | 99 | 82* | 14 | 22*
Cc1ccc(/C=N/Nc2ncnc3nc[nH]c23)cc1 | . | -23 | . | 0 | . | 115* | 104* | 84*
Cn1c(=O)n(CCc2ccccc2)c(=O)c2c1nc1n2CCCN1Cc1ccccc1 | -2 | -14 | 0.41 | -1 | 93 | 119* | 83* | 150*
Cc1cc(N2CCN(c3ccccc3)CC2)nc2ccccc12 | . | . | . | . | . | 125* | 106* | 20*
CCc1cccc(NC(=O)CCc2c(C)nn(-c3ccc(N4CCOCC4)nn3)c2C)c1 | . | . | . | . | . | 12 | . | .
COc1ccccc1CCNC(=O)c1ccc(NC(=O)CC2SC(N3CCCC3)=NC2=O)cc1 (stereo unspecified) | . | . | . | . | . | 3 | . | .
Cc1ccc(-c2csc3ncnc(N4CCN(C(=O)c5ccco5)CC4)c23)cc1 | . | . | . | . | . | -1 | . | .
COc1cc(N)c(Cl)cc1NC(=O)c1ccccc1 | -17 | -6 | 1.3 | -1 | 107 | 94* | 117* | 15*
COc1ccccc1NC(=O)CCCCCN1C(=O)c2cccc3cccc(c23)C1=O | . | . | . | . | . | 85* | -3 | 56*
c1ccc(-c2cc3c(-n4cccc4)ncnc3o2)cc1 | 2 | -7 | 1.2 | 1 | 89 | 86* | 105* | 23*
CCCn1c(O)c(N=NC(=O)c2ccco2)c2ccccc21 | -9 | -21 | 0.7 | -1 | 100 | 87* | 88* | 50*
CC(=O)c1sc2nc(C)cc(C)c2c1N | -10 | -19 | 1.2 | 0 | 100 | 2 | . | .
CN(C)S(=O)(=O)c1cccc(C(=O)NCc2cccs2)c1 | 2 | -19 | 1.1 | 0 | 97 | 10 | . | .
Oc1ccc2ccc3[nH]cnc3c2c1 | . | -43 | . | 1 | . | 80* | 37 | 22*
Cc1ccc2oc(-c3cccc(N)c3)nc2c1 | 158* | -52 | 8.9* | 1 | 92 | 110* | 107* | 10*
SMILES | APP 5'UTR act | Mdm2 ligase inh | NF-kB expr up | PERK inh | STAT1 act | AHR act | AHR act cf | PXR act counter
Clc1ccccc1C1=CC(c2ccco2)n2ncnc2N1 (stereo unspecified) | . | -1 | . | 0 | . | 14 | . | .
CCN(CC)c1ccc2c(C)c(Cl)c(=O)oc2c1 | -14 | . | . | 1 | 114 | 40 | . | .
c1ccc(-c2c3ccccc3nc3[nH]c4ccccc4c23)cc1 | 1 | . | 0.94 | 0 | 95 | 103* | 68* | 32*
CC(CNc1ccccc1O)C(=O)O (stereo unspecified) | 17 | -3 | 1.1 | 0 | 106 | 5 | . | .
Cc1ccccc1COCCN1CCN(S(=O)(=O)c2ccccc2)CCC1=O | . | -7 | . | . | . | -2 | . | .
O=C(Nc1ccc(F)c(F)c1)c1oc2ccccc2c1NC(=O)C1CCCO1 (stereo unspecified) | 58 | -2 | 0.98 | 1 | 106 | 81* | 135* | 24*
CCOC(=O)c1sc(=NC(=O)c2ccccc2Br)n(C)c1C | . | . | . | . | . | 3 | . | .
C/C(CCc1ccccc1)=N/NC(=O)C(=O)NC(C)c1ccccc1 (stereo unspecified) | -5 | -7 | 1.5 | 1 | 94 | 1 | . | .
c1cncc(C2OCC3(CO2)COC(c2cccnc2)OC3)c1 (stereo unspecified) | 7 | -10 | 1.1 | 0 | 103 | 1 | . | .
